Source: PubChem BioAssay AID617 (SRMLSC, 2007)

Tested on: E. coli BW25113 ΔtolC growth inhibition, OD615
Assay: growth inhibitors of E. coli tolC mutant, dose response, strain BW25113 ΔtolC::kan (AID 617)
Outline: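 system = E. coli BW25113 tolC deletion strain (ΔtolC::kan), whole bacterial cells | technique = optical density (absorbance) at 615 nm | dosing = compounds in serially diluted dose-response series | times = bacterial growth with compound for 20 h, 37 °C | evaluation = growth-inhibition IC50 from four-parameter logistic curve, bounds set to 0% and 100%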

Compound	IC50
CCN(CCNC(=O)C1CCN(Cc2nc(-c3cccc(Cl)c3)oc2C)CC1)c1ccccc1	8.04 µM
O=S1(=O)Nc2c(ccc3cccnc23)-c2ccccc21	1.31 µM
O=C(Nc1nnc(C2CC2)s1)c1cc(-c2ccccc2)nn1-c1ccccc1	6.41 µM
Cc1nc2c(-c3ccccc3)c(C)[nH]n2c(=O)c1Cl	3.59 µM
Cc1cc(N2CCN(C(c3ccccc3)c3ccccc3)CC2)n2ncnc2n1	26.6 µM
CCN(CC)c1nc(N)c2c(N)nc3c(c2c1C#N)CC(c1ccccc1)O3 (configuration not stated)	6.58 µM
O=c1[nH]c(=O)n(C2CCCCCC2)c(O)c1C=NCc1ccc(F)cc1	14.6 µM
CCn1c(=N)n(CC(=O)C23CC4CC(CC(C4)C2)C3)c2ccccc21	13 µM
CCc1nc(N2CCCCC2)c2oc3ccccc3c2n1	16.2 µM
CC(C)(C)c1csc(NC(=O)c2ccc(Cl)s2)n1	29.6 µM
O=C(CSc1n[nH]c(-c2ccco2)n1)N1c2ccccc2Sc2ccccc21	9.51 µM
CCCn1c2ccccc2c2nc3ccccc3nc21	73.4 µM
Cc1cccc(N=c2oc3cc(O)ccc3cc2C(N)=O)c1	23 µM
c1ccc(-c2oc3ncnc(NCCCn4ccnc4)c3c2-c2ccccc2)cc1	6.05 µM
CCOC(=O)Cc1ccc(NS(=O)(=O)c2ccc(SC)cc2)cc1	14.7 µM
CCCCn1c(O)c(C(CC)=NCCc2ccccc2)c(=O)[nH]c1=O	14 µM
N#CCSc1nc2c(c(C3CC=CCC3)c1C#N)CCC2 (configuration not stated)	12.9 µM
Cc1cc(C(=O)OCc2nc3ccccc3s2)c(C)o1	32.6 µM
CC(C)(C)C1CCC2(CC1)C(C#N)=C(SCC(=O)NC1CCCCC1)NC(=O)C2C#N (configuration not stated)	6.1 µM
Cc1ccc(-c2nnc(N3CCN(c4ccccn4)CC3)c3ccccc23)cc1	4.28 µM
Cc1nn(Cc2ccccc2)c(C)c1C(=O)OCC(=O)c1cc(C)n(C2CC2)c1C	11.3 µM
CC(C)COc1ccc(-c2nnc(-c3ccco3)o2)cc1	40.6 µM
O=C(CSc1nc2ccccc2o1)Nc1ccccc1N1CCCCCC1	11.7 µM

Compound	IC50
N#Cc1nc(-c2ccc(OCc3ccccc3Cl)cc2)oc1NCCCn1ccnc1	5.13 µM
Cc1csc(NC(=O)CSc2ncnc3c2cnn3-c2ccccc2Cl)n1	16.4 µM
O=C(Nc1ccc(C(F)(F)F)cc1Cl)c1ccc(Cn2cc(Br)cn2)o1	9.95 µM
COC(=O)c1[nH]c2ccc(C)cc2c1NS(=O)(=O)c1ccc(F)cc1	6.58 µM
COC(=O)c1[nH]c2ccc(C)cc2c1NS(=O)(=O)c1ccc(F)c(C)c1	1.75 µM
CN1CCN(c2c(F)cc3c(=O)c(C(=O)O)cn4c3c2SCC4)CC1	0.91 µM
CC(=O)c1c(C)n([O-])c2ccccc2[n+]1=O	3.89 µM
CCCc1nc2sc3ccccc3c(=O)c2c(=O)n1Cc1ccco1	5.73 µM
COc1ccc(-c2nnc(NC(=O)c3ccc(S(=O)(=O)N4COCC4(C)C)cc3)o2)cc1	0.52 µM
CCc1ccccc1NS(=O)(=O)c1ccc(SC)cc1	41.6 µM
O=C(Nc1nc(-c2cc(Cl)sc2Cl)cs1)c1cccs1	1.69 µM
O=C1Nc2ccccc2C12OCC(COc1ccc(Cl)cc1)O2 (configuration not stated)	17.4 µM
c1ccc(CCN2CCN(c3ncnc4c3cnn4-c3ccccc3)CC2)cc1	10.6 µM
COc1ccc2nc(SCC(=O)N(C)C3CCCCC3)c(C#N)cc2c1	15.8 µM
COC(=O)c1sccc1NC(=O)c1csc(C)c1	23.1 µM
Cc1ccc(CN2CCSc3ccc(C(=O)N4CCN(c5ncccn5)CC4)cc32)cc1	17 µM
Cc1ccc(Cn2ccc(NC(=O)c3cc(CC(C)C)on3)n2)cc1	8.54 µM
Cc1cccc(C)c1NC(=O)C(c1cccs1)N(Cc1ccco1)C(=O)Cn1nnc2ccccc21 (configuration not stated)	29.3 µM
Oc1c(C(c2cccs2)N2CCN(c3cccc(Cl)c3)CC2)sc2ncnn12 (configuration not stated)	13.9 µM
O=C(Nc1ccc(Cl)cc1)NC1CCCC1Cc1ccco1 (configuration not stated)	3.63 µM
Cc1cc(NC(=O)COC(=O)C(Nc2ccc(C(F)(F)F)cc2Cl)C(C)C)no1 (configuration not stated)	5.37 µM
CCN(c1ccccc1)S(=O)(=O)c1ccc(C(=O)Nc2nnc(COC)o2)cc1	3.23 µM
CC(=O)Nc1cccc(NC(=O)c2oc3ccccc3c2C)c1	8.33 µM

Compound	IC50
O=c1c2c(nc3n1CCCCC3)-c1ccccc1CC21CCCC1	14.1 µM
O=S(=O)(Nc1cccc2ncccc12)c1cccs1	5.24 µM
COc1ccccc1N1CCN(C(=O)COc2ccc(C)cc2Br)CC1	25.9 µM
CCSc1nnc(NC(=O)c2nc(-c3ccccc3)n(-c3ccccc3)n2)s1	2.23 µM
OC(COc1ccc(Cl)c2ccccc12)CN1CCN(c2ccccn2)CC1 (configuration not stated)	11.6 µM
COc1ccc(C(=O)C(CN2CCOCC2)c2ccccc2)cc1F (configuration not stated)	17.7 µM
C=CCOC(=O)C(C#N)c1nc2ccccc2nc1N1CCN(Cc2ccccc2)CC1 (configuration not stated)	17.2 µM
Oc1ccc2c(c1)oc1cc(O)ccc12	16.6 µM
CCCCSC1=C(C#N)C(c2ccccc2C)C(C(=O)OCC)C(=O)N1 (configuration not stated)	11.5 µM
Cc1c(C(=O)N2CCc3ccccc3C2)sc2nc(-c3ccccc3)cn12	13.6 µM
CC1=C(C(=O)OCC(C)C)C(c2cc3c(cc2Br)OCO3)NC(=O)N1C (configuration not stated)	18.1 µM
CCn1c(C(=O)NCCCc2ccccc2)cc2sccc21	8.52 µM
CCOC(=O)c1cccc2c1-c1ccccc1/C2=N/O	97.1 µM
O=C(Nc1ccc(C(F)(F)F)cc1)C1CCCN1S(=O)(=O)c1cccc2cccnc12 (configuration not stated)	22.6 µM
CC1(C)Cc2c(sc3c2c(=N)n(Cc2ccco2)c(=O)n3Cc2ccc(Cl)cc2)CO1	13.3 µM
CCOC(=O)c1c(C)c(C(=O)Nc2cc(OC)ccc2OC)c(C)n1CC	24.3 µM
CCn1cc(C(=O)O)c(=O)c2cnc(N3CCN(C(=O)Nc4ccccc4)CC3)nc21	1.01 µM
COc1cccc(-c2cc(C(=O)N3C(C)CCCC3C)no2)c1 (configuration not stated)	32.8 µM
O=C(Cc1ccc(Br)cc1)c1ccc(O)cc1O	7.26 µM
O=C(NCC1CCCO1)c1sc(=S)n2c1[nH]c(=O)c1ccc(C(=O)N3CCCCC3)cc12 (configuration not stated)	16.4 µM
Cc1ccc2[nH]c(=O)c(CN(Cc3ccc4c(c3)OCO4)Cc3nnnn3C3CCCC3)cc2c1	42.3 µM
Cc1cc(C)c(C#N)c(SCC(=O)OC2CCCCC2)n1	19.1 µM
O=C(Nc1ccccc1)Nc1ccc(S(=O)(=O)N2CCCCC2)cc1	10.3 µM

Compound	IC50
Oc1c(CN2CCN(c3ccccn3)CC2)cc(Cl)c2cccnc12	11.4 µM
CCOc1ccccc1-c1nn2c(Cc3ccccc3)nnc2s1	0.76 µM
O=C1CCCC2=C1C(c1cccs1)n1nc(SCc3ccccc3)nc1N2 (configuration not stated)	15.8 µM
CCOC(=O)CSC1=C(C#N)C(c2ccco2)C(C(=O)Nc2cccc(C(F)(F)F)c2)=C(C)N1 (configuration not stated)	9.34 µM
Cc1ccc2c(c1)c1c(n2CC(O)Cn2c(C)nc3ccccc32)/C(=N\O)CCC1 (configuration not stated)	26.1 µM
Clc1cccc(NCc2nnc(SCc3ccccc3)o2)c1	9.57 µM
c1ccc(-c2nc(NCc3ccco3)c3ccccc3n2)nc1	5.54 µM
Cc1ccnc(N2CCC(C(=O)Nc3cccc(C(F)(F)F)c3)CC2)n1	82.2 µM
Cc1ccccc1Cn1nc(C)c(NC(=O)c2noc3c2CCc2ccccc2-3)c1C	12.1 µM
CC(=O)Nc1cccc(NC(=O)CSc2ncc(-c3ccc(Cl)cc3)n2Cc2ccco2)c1	2.99 µM
CCCN(CCC)C(=O)CSc1nc2ccccc2c(=O)n1C1CCCC1	14.2 µM
Cc1cccc(N2C(N)=C(C#N)C(C#N)(C#N)C2c2ccccc2)c1 (configuration not stated)	13.3 µM
COc1ccc(CNc2nc3c(c(=O)n(Cc4ccc(F)cc4)c(=O)n3C)n2C)cc1	22.5 µM
COc1ccc(-c2n[nH]c(C(F)(F)F)c2-c2cc3ccccc3o2)c(O)c1	1.99 µM
COc1ccc(-c2noc(CN3CCC(Cc4ccccc4)CC3)n2)cc1	17.2 µM
O=C(Nc1ccccc1N1CCCCC1)c1cccc(F)c1	15.2 µM
O=C(Cn1c(C(=O)NCc2ccco2)cc2sccc21)c1ccccc1	24.6 µM
CCCCN(C)S(=O)(=O)c1ccc(C(=O)Nc2nnc(CSC)o2)cc1	0.86 µM
O=C(Nc1ccc(Cl)c(Cl)c1)OCc1cccnc1	13.8 µM
CCOC(=O)Nc1ccc2c(c1)N(C(=O)N1CCN(C)CC1)c1ccccc1S2	36.9 µM
CN(Cc1ccccc1)c1nc2c(c(=O)n(C)c(=O)n2C)n1CCCc1ccccc1	7.51 µM
COC(=O)c1cn(NC(=O)c2cnccn2)c(=O)c2ccccc12	2.44 µM
O=c1c2cc3ccccc3n2cnn1Cc1ccccc1F	17.2 µM

Compound	IC50
CC1=C(C(=O)OC2CCCCCCC2)C(c2cccc(O)c2)NC(=O)N1 (configuration not stated)	12.3 µM
O=C(Nc1ccc(CN2CCOCC2)cc1)c1ccc(-c2ccc(Br)cc2)o1	30.4 µM
Cc1ccc(Nc2nc(N)nc(CN3CCN(c4ccccc4)CC3)n2)cc1Cl	5.97 µM
O=C(c1ccc(Cl)c(Cl)c1)N(Cc1ccco1)c1ccc(O)cc1	3.7 µM
CC1CCCCN1c1nc(-c2ccncc2)nc2ccccc12 (configuration not stated)	12 µM
CC(C)(C)c1cc(C(F)(F)F)nc(SCCCNC(=O)c2ccco2)n1	6.37 µM
COCCn1nnnc1C(C(C)C)N(Cc1ccccc1)Cc1cc2cc(OC)ccc2[nH]c1=O (configuration not stated)	11 µM
CSc1nc(-c2ccccc2)nc(N2CCCC2)c1C(C)=O	12.7 µM
CN1C(=O)C2(OCC(COc3ccc(Cl)cc3)O2)c2ccccc21 (configuration not stated)	11.1 µM
CC(=O)c1ccccc1OCC(O)CN1CCN(C(c2ccccc2)c2ccccc2)CC1 (configuration not stated)	14.1 µM
CCCCOc1ccc(NC2=NC3(CCCCC3)N=C(N)N2)cc1	2.64 µM
Cc1ccc2[nH]c3c(c2c1)CCc1cn[nH]c1-3	17.8 µM
Cc1nc2c(C(=O)NCc3ccc4c(c3)OCO4)c[nH]n2c(=O)c1Cc1ccccc1F	2.6 µM
CCOC(=O)c1c(C)[nH]c(C)c1C(=O)Cn1nnc(-c2ccccc2C)n1	5.44 µM
CC1CCN(C(=O)c2ccc(COc3ccccc3Cl)o2)CC1	11.1 µM
CCOc1ccc(C(=O)N2CCN(c3cccc(C)c3C)CC2)cc1	11 µM
COc1cccc(-c2nnc(NC(=O)c3ccc(S(=O)(=O)N(CC(C)C)CC(C)C)cc3)o2)c1	0.91 µM
Cc1cccn2c(=O)c3cc(C(=O)NCc4ccco4)c(=N)n(CCc4ccccc4)c3nc12	43.1 µM
CSCc1nnc(NC(=O)c2ccc(S(=O)(=O)N(CC(C)C)CC(C)C)cc2)o1	0.3 µM
CCCCNC(=O)c1sc(=S)n2c1[nH]c(=O)c1ccccc12	0.54 µM
